Sampled rows, rich in hits. Any-hit rate of the full collection: about 2.2%.
Diaphorase inh: diaphorase inhibition or chemical oxidation counter-screen; diaphorase resazurin-to-resorufin fluorescence, NADH, 16 min; bacterial (C. kluyveri) enzyme, not human; inhibition, % at 20 µM; 0.69% of 190,000 active;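 active means primary screen inhibition at 20 µM above a set limit, cut at about 50% in these data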
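System: Bacterial diaphorase enzyme (C. kluyveri) | Incubation: 16-min room-temperature incubation before reading | Benchmarks: No-NADH positive control and DMSO neutral control | Measured by: Resorufin fluorescence 544/590 nm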
ROMK primary: modulates human ROMK potassium channel activity | P48048 | 2% of 130,000 active | Tet-inducible ROMK, thallium flux fluorescence; actives lie on both sides | AID 1918 | B-score at 10 µM;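 active means signal ratio slope over the read window, or its plate-corrected B-score, at least 3 SD from the plate mean, either direction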;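 further: B-score of the F/F0 ratio slope over 7 to 12 s after thallium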
PMI act: phosphomannose isomerase (human) activation. purified human PMI, coupled resazurin fluorescence, 20 min; active compounds read high; 1 = vehicle control, 0 substrate-free wells. activation factor at 20 µM. 0.005% of 190,000 active;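 active means activation factor of 2 or more at 20 µM, relative to plate controls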
Target sequence (P34949 whole entry, looked up): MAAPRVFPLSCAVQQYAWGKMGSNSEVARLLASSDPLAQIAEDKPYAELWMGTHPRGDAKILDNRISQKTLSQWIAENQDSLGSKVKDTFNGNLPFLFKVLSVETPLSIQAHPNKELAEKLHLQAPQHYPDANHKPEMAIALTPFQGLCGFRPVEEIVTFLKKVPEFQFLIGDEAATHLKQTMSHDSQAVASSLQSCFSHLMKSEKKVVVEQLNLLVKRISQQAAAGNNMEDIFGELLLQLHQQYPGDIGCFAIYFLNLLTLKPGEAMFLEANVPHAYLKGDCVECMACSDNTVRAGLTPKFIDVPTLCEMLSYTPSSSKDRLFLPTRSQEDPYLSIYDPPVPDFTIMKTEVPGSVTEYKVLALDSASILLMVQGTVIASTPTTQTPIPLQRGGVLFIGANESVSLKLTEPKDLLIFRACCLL
G6PDH CS: inhibits Leuconostoc G6PDH, flagging false hits in G6PDH-based assays | Purified L. mesenteroides G6PDH, diaphorase/resazurin coupled fluorescence, 45 min | inhibition, % at 5 µM | 0.12% of 200,000 active | AID 1020; in the data active means inhibition above about 50%
PMI act satM6P: PMI (human) activation, high substrate; P34949; coupled PMI enzyme assay, resazurin fluorescence, 20 min; active compounds read high; 1 = untreated enzyme, 0 = substrate-free blank; activation factor at 20 µM; 0.34% of 190,000 active;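 active means activation factor of 2 or more at 20 µM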
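Test system: human PMI in coupled enzyme assay; Input: PMI at 15 ng/mL final; Medium: HEPES buffer, pH 7.4; Schedule: 20 min incubation at room temperature; Technique: resorufin fluorescence at Ex 544/Em 590 nm; Compound: 20 µM single dose; Probe or stimulus: Near-saturating mannose-6-phosphate, 1.0 mM.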
Diaph act CS: counter-screen for diaphorase-based assays: diaphorase activators and chemical reducers | Diaphorase/resazurin coupled assay, resorufin fluorescence, 16 min; active compounds read high; 1 = vehicle wells, 0 = NADH-free wells | activation factor at 20 µM | 0.005% of 190,000 active | AID 1229;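 active means diaphorase activity raised at least twofold by the compound at 20 µM; inactive means activation factor below 2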
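Assay system: bacterial diaphorase enzyme (C. kluyveri) / Input: enzyme 0.07 U/mL final / Medium: 50 mM HEPES pH 7.4 with 4.542 mM MgCl2, 0.005% Tween 20 / Doses: single compound dose of 20 µM, 1% DMSO final / Incubation: 16 min enzyme reaction, ambient temperature / Signal: fluorescence, excitation 544 nm and emission 590 nm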
A number is an active result; n = inactive; x = no result given.

SMILES	Diaphorase inh	ROMK primary	PMI act	G6PDH CS	PMI act satM6P	Diaph act CS
Cc1c(-c2ccccc2)sc2nc[nH]c(=S)c12	n	4.9	n	n	n	n
CSc1cccc(-n2cc(-c3ccc4c(c3)OCO4)[nH]c2=O)c1	n	x	n	n	2.1	n
C/C(=N/Nc1ccc(C)cc1)C1(C)N(O)C(C)(C)C(c2ccco2)=[N+]1[O-] (centres undefined)	n	n	n	n	2.7	n
COC(=O)C(NNc1ccc(F)cc1)(NC(=O)c1ccccc1)C(F)(F)F (centres undefined)	n	x	n	n	2.9	n
COc1cc(/C=C2\SC(c3ccc(C)cc3)=NC2=O)cc(OC)c1OC	n	x	n	n	n	n
COC(=O)C1CC(O)CN1C(=O)NC1CCCCC1 (centres undefined)	n	n	n	n	2.4	n
Nc1cc(Cl)ccc1N1CCCCCC1	n	n	n	n	n	n
CC(=O)Nc1cccc(Nc2nc(-c3ccccc3F)nc3ccccc23)c1	n	n	n	n	n	n
COC(=O)C1=C(C)N(C)C(=O)NC1c1cc2c(cc1[N+](=O)[O-])OCO2 (centres undefined)	59.0	n	n	n	n	n
O=C(c1cn(-c2ccccc2)nc1-c1cccc([N+](=O)[O-])c1)N1CCCCC1	n	n	n	n	n	n
COc1cc(CN2CCC(C(=O)NC3CCCC3)CC2)cc(OC)c1O	n	n	n	53.3	n	n
N#C/C(=C\c1ccc(O)c([N+](=O)[O-])c1)c1nc2ccccc2s1	97	n	n	n	n	n
Cc1cc(/C=N\NC(=O)COc2cccc3cccnc23)c(C)n1-c1ccccc1	n	n	n	n	n	n
O=C(Nc1ccccc1)C1=C[C@H](c2ccc3c(c2)OCO3)C[C@H](OCCCCO)O1	n	x	n	n	n	n
Cc1ccc2nc3c(cc(S(=O)(=O)c4ccccc4)c(=N)n3Cc3ccco3)c(=O)n2c1	52	n	n	n	n	n
CC1(C)CC(=O)C(N=Nc2ccc(OC(F)F)cc2)=C(O)C1	n	n	n	n	n	n
COc1ccc(NC(=O)c2c(N)no[n+]2[O-])cc1	n	n	n	n	n	n
COC(=O)c1c(NC(=O)c2cccc([N+](=O)[O-])c2)sc(C(N)=O)c1C	72.1	n	n	n	n	n
COc1ccc(C(=O)NN(C)c2nc(-c3ccccc3)nnc2C(F)(F)F)cc1	n	n	n	n	n	n
CC1CCC/C(=N\Nc2ccc(Cl)c(C(=O)O)c2)C1 (centres undefined)	n	n	n	n	2.1	n
CCOC(=O)C1(C)/C(=N/Nc2ccccc2OC)C(=O)C(=O)N1c1ccccc1 (centres undefined)	n	n	n	n	n	n
COC(=O)c1c(NC(=O)CN2C(=O)NC3(CCc4ccccc4C3)C2=O)sc2c1CCCCC2 (centres undefined)	n	n	n	n	n	n
COc1ccc(C(=O)CNc2ccc3ccccc3c2)cc1	62.9	n	n	n	n	n
Cc1ccc(Cl)cc1N1CCN(C(=O)CN2C(=O)c3cccc4cccc2c34)CC1	n	-2.85	n	n	n	n
CN(C)c1cc(N/N=C/c2ccc(Cl)cc2)nc(N(C)C)n1	54	n	n	n	n	n
SMILES	Diaphorase inh	ROMK primary	PMI act	G6PDH CS	PMI act satM6P	Diaph act CS
COc1ccc(Nc2nc(-c3c(C)nc4ncccn34)cs2)cc1	x	3.1	x	n	x	x
O=C(Nc1ccccc1)C1=C[C@@H](c2ccc(Br)cc2)C[C@@H](OCCCCO)O1	63.1	x	n	n	n	n
O=C(NC1CCCCCC1)c1cc(S(=O)(=O)N2CCOCC2)ccc1N1CCCCC1	n	x	n	n	n	n
O=C(Cc1csc(Nc2nc(=S)[nH]c3ccccc23)n1)N1CCN(c2cccc(C(F)(F)F)c2)CC1	n	n	n	n	n	n
O=C(Nc1nnc(CCN2CCCCC2)s1)c1ccccc1Cl	n	n	n	n	n	n
Cn1c(N2CCCC2)nc2c1c(=O)n(Cc1ccc(F)cc1)c(=O)n2C	n	n	n	n	n	n
CCN(CC)c1ccc(C(=O)N/N=C/c2ccccc2OC(F)F)cc1	n	n	n	n	n	n
COc1cc(-c2cc(=O)c3c(O)c(OC)c(OC)c(O)c3o2)ccc1O	66	x	n	n	n	n
Nc1ccc2[nH]ncc2c1	58.5	x	n	n	n	n
CCCCCCC1(C)NC(=S)N(c2ccccc2)N1 (centres undefined)	n	n	n	n	3	n
NC(=S)N/N=C/c1ccc(-c2cc(Cl)c(Cl)cc2Cl)o1	n	x	n	n	2	n
C=CCc1ccccc1OCC(O)CN1CCN(C(=O)OCC)CC1 (centres undefined)	n	x	n	n	n	n
O=C1c2cccc3c(N4CCCCC4)ccc(c23)C(=O)N1c1ccccn1	52	x	n	n	n	n
CCOC(=O)C(=O)NNc1ccccc1C	n	n	n	n	2.2	n
CCn1c(/C=C/c2c[nH]c3ccccc23)nc2ccccc2c1=O	n	x	n	n	n	n
Cc1ccc(C)c(OCCCN2CCCC2)c1	n	x	n	n	n	n
CCCCCC1(C)NC(=S)N(c2ccccc2)N1 (centres undefined)	n	n	2	n	3.1	n
Clc1ccc(-c2nnc(N3CCOCC3)o2)cc1	x	n	x	x	x	x
COc1ccc(S(=O)(=O)Nc2cccc(NC(C)=O)c2)cc1	n	n	n	n	n	n
O=C(c1ccc2snnc2c1)N1CCSCC1	n	n	n	n	2.6	n
Cc1noc(NS(=O)(=O)c2ccc(NC(=O)CSc3nnc4c(n3)[nH]c3ccccc34)cc2)c1C	65	x	n	n	n	n
Cc1sc(NC(=S)Nc2ccc(F)cc2)c(C(N)=O)c1C	58	n	n	n	n	n
CC(C)S(=O)(=O)C1=NSC2=NC(=O)/C(=C\c3ccc(-c4cccc(C(=O)O)c4)o3)C(=N)N21	74	n	n	n	n	n
COc1ccccc1Nc1nc(-c2c(C)nc3ncccn23)cs1	x	n	x	n	x	x
O=C(CSc1ccc2nnc(-c3ccc(F)cc3)n2n1)N1CCCc2ccccc21	58.9	x	n	n	n	n
SMILES	Diaphorase inh	ROMK primary	PMI act	G6PDH CS	PMI act satM6P	Diaph act CS
O=C(Oc1cccc2cccnc12)c1cccc([N+](=O)[O-])c1	n	n	n	59	n	n
O=c1oc(Nc2cccc(Cl)c2)nc2ccccc12	n	n	n	n	n	n
COc1cccc2c(=O)c3cccc(N)c3[nH]c12	85.9	n	n	n	n	n
CCOC(=O)C1(C)/C(=N/Nc2ccccc2)C(=O)C(=O)N1c1ccccc1 (centres undefined)	n	n	n	n	2.1	n
CCCn1c(N)c(NCCN2CCOCC2)c(=O)[nH]c1=O	n	n	n	n	n	n
COc1ccc(C(=O)N2CCc3ccccc32)cc1	n	x	n	n	n	n
Cc1cc(NC(=O)CSCC(=O)N(c2ccc(F)cc2)C(C(=O)NC2CCCCC2)c2ccc(O)c(O)c2)no1 (centres undefined)	n	n	n	n	n	n
COC(=O)CCC(=O)NNC(=O)Cc1ccccc1	n	x	n	n	n	n
Cc1ccc(-n2c(=S)[nH]c3c(oc4ccccc43)c2=O)cc1C	62	x	n	n	n	n

Assay outcomes as filed in PubChem BioAssay.
